The record followed here is ChEMBL document CHEMBL5154683, “A 5-FU Precursor Designed to Evade Anabolic and Catabolic Drug Pathways and Activated by Pd Chemistry In Vitro and In Vivo” (J Med Chem, 2022).

A value given as a limit tells only on which side of the number the result lay.

A short description of data set [1]: Tmax in female Wistar Han rat at 1000 mg/kg, po administered as single dose measured upto 24 hrs. The format is ADME, organism-based. As to conditions: in vivo. The procedure, abridged: (§1)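 Single oral dose 1000 mg/kg in male and female rats, dosing volume 10 mL/kg (n = 6); animals observed 14 days with clinical checks, functional/neurobehavioral tests and body weight, necropsy on d15; exposure parameters from the toxicokinetic arm of this study.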

Data set [2] deals with HCT-116. As to the kind of experiment: Antiproliferative activity against human HCT-116 cells assessed as reduction in cell viability measured after 5 days by PrestoBlue reagent based assay. To be noted: HCT-116, 120 h. The format is functional. The procedure, abridged:
(§2)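 Cells in 10% FBS, 2 mM L-glutamine media at 37 °C, 5% CO₂ (HCT116 in McCoy's 5A, BxPC-3 in RPMI). Seeded at 3000 (HCT116) or 2500 (BxPC-3) cells/well and grown 48 h. Medium then replaced with drug-containing medium, 0.1% DMSO, for 5 d. PrestoBlue 10% v/v added for 1 h, fluorescence read ex 540/em 590 nm. Normalised to DMSO-only wells; sigmoidal variable-slope fit; n = 3.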

Data set [3] concerns BXPC-3. As to the kind of experiment: Antiproliferative activity against human BxPC-3 cells assessed as reduction in cell viability measured after 5 days by PrestoBlue reagent based assay. The format is functional. As to conditions: BXPC-3, 120 h. The procedure, abridged: as §2
A short description of data set [4]: Metabolic stability in human hepatocytes assessed as intrinsic clearance at 1 uM measured per 10^6 cells by LC-MS/MS analysis. It is filed as ADME, cell-based, Hepatocyte. As to conditions: read-out: CLH. The procedure, abridged:
(§3)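 Suspended hepatocytes (0.5 × 10⁶ cells/mL) in Williams E medium with 2 mM L-glutamine and 25 mM HEPES at 37 °C, compound added with 0.25% v/v DMSO after preincubation; aliquots quenched into methanol with internal standard at time points, centrifuged, supernatant analyzed by LC-MS/MS; two control compounds included.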

Data set [5] is described as follows: Prodrug conversion in PBS buffer assessed as mono-depropargylated intermediate formation by measuring retention time at 100 uM in presence of Pd-resin measured upto 1 hr by UPLC analysis. The format is ADME. The procedure, abridged:
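Prodrug (100 μM in PBS, pH 7.4) shaken at 1200 rpm, 37 °C with 1 mg/mL Pd resins (30 μm). Sampled at 10, 20, 40 min, 1, 3, 6, 24 and 48 h; analyzed by reverse-phase UPLC (C18, 60 °C, UV 254 nm), products identified by retention time against authentic standards.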

Data set [6] in a line: Cmax in female Wistar Han rat at 1000 mg/kg, po administered as single dose measured upto 24 hrs. More on the design: time < 24 hrs, dose 1000 mg/kg, route po. The format is ADME, organism-based. As to conditions: in vivo. The procedure, abridged:
as §1

Data set [7] in a line: Prodrug conversion in rat liver S9 fraction assessed as DH5FU metabolite formation at 1.6 mM incubated for 1 hr in presence of NADPH by 19F-NMR based analysis. It is filed as ADME, subcellular. To be noted: s9, 1 h, 1600 µM. In short, it runs like this:
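Compound added as 150 mM stock in DMSO-d₆, preincubated 5 min at 37 °C with enzyme mixture, then NADPH added (1 mM) and incubated 1 h at 37 °C, 600 rpm; controls without NADPH and without enzymes. Stopped with EtOAc, dried under N₂, redissolved in DMSO-d₆, DH5FU detected by ¹⁹F NMR vs authentic sample.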

A short description of data set [8]: Toxicity in female Wistar Han rat assessed as change in body weight at 1000 mg/kg, po administered as single dose measured over 14 days. The format is organism-based. To be noted: in vivo, 336 h, time > 14 day. The procedure, abridged: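 Single oral dose of 1000 mg/kg at 10 mL/kg to male and female rats (n = 6), then 14 d observation. Morbidity and mortality checked twice daily. Clinical signs recorded predose, twice on dosing day, then daily. FOB on d1, d7 or d14. Body weight on d1, 2, 5, 8, 11 and 14. Gross necropsy on d15.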

A short description of data set [9]: AUC (0 to t) in male Wistar Han rat at 10 mg/kg, po administered as single dose measured upto 24 hrs. It is filed as ADME, organism-based. Further details: time < 24 hrs, dose 10 mg/kg, route po. To be noted: in vivo. In short, it runs like this: (§4)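 Male jugular-vein-cannulated Wistar Han rats, 263–319 g, single dose. IV: 1 mg/kg as 2 mL/kg of 0.5 mg/mL in 5% DMSO/95% HPCD (20% w/v), not fasted. PO: 10 mg/kg as 5 mL/kg of 2 mg/mL suspension in 5% DMSO/95% tween 80/HPCD vehicle, fasted overnight. Serial cannula blood sampling 0.083/0.25–24 h (n = 3/route); parent quantified by QToF against calibration curve.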

Data set [10] in a line: Mean residence time in male Wistar Han rat at 1 mg/kg, iv administered as single dose measured upto 24 hrs. It is filed as ADME, organism-based. As to conditions: in vivo. The procedure, abridged: as §4
Data set [11] can be described thus: Plasma protein binding in rat assessed as compound recovery at 5 uM. The format is ADME, cell-free. To be noted: read-out: Drug recovery. The procedure, abridged: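 Binding of compound at 5 μM measured in rat and human plasma, with compound recovery determined; n = 3.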
Data set [12] is described as follows: Metabolic stability in rat hepatocytes assessed as intrinsic clearance at 1 uM measured per 10^6 cells by LC-MS/MS analysis. It is filed as ADME, cell-based, Hepatocyte. To be noted: read-out: CLH. In short, it runs like this:
as §3

Data set [13] can be described thus: Apparent permeability across basolateral to apical side in human Caco-2 cells at 10 uM measured after 120 mins by LC-MS/MS analysis. The format is ADME, cell-based. In short, it runs like this: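 Caco-2 cells (P40-60) seeded at 1 × 10⁵ cells/cm² on Transwells, used on day 20; rinsed and equilibrated 40 min in HBSS pH 7.4. Compound at 10 μM in HBSS, 1% v/v DMSO, added apically (A–B) or basolaterally (B–A); 120 min at 37 °C, 5% CO₂. Lucifer yellow monitored monolayer integrity; LC-MS/MS with eight-point calibration; recovery from C₀ and both compartments.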
(Caco-2 cells form a polarised layer with tight junctions and transporters.)

Data set [14] deals with Albumin (Homo sapiens, UniProt P02768). As to the kind of experiment: Binding affinity to human plasma albumin. The format is ADME, cell-free.
Albumin, sequence (P02768 whole entry): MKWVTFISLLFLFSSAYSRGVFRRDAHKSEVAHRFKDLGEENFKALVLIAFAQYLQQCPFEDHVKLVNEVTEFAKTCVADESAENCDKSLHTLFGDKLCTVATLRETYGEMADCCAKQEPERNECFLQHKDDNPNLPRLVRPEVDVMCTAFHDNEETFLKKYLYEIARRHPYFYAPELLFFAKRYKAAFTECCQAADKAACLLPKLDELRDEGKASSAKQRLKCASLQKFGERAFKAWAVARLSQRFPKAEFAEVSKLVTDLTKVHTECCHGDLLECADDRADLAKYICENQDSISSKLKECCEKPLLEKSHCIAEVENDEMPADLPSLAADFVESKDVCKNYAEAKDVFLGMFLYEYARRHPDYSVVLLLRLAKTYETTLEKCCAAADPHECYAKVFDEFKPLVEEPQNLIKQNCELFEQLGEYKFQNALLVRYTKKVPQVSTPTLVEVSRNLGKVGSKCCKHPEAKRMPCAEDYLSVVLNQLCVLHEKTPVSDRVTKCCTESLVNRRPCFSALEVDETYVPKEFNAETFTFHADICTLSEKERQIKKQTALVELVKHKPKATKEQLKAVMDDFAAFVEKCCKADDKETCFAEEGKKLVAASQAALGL

The term Tmax denotes the time from dosing to the highest level. A word on the EC50: it is the concentration giving half of the maximal effect. For orientation: Cmax means the highest concentration seen after dosing. A word on the AUC(0-t): it is exposure summed from dosing to a finite time, without extrapolation to infinity. Low readings indicate less exposure, high ones more exposure. For orientation: MRT means the average time that molecules of a dose stay in the body. For orientation: Papp B→A means the apparent permeability from the basolateral to the apical side of a cell layer. For the compound `C#CCOc1ncc(F)c(OCC#C)n1`, the Tmax in data set [1] was 4 h. Besides, the concentration giving a half-maximal response (EC50) in [2] and in data set [3] was over 100 µM each time. Besides, the hepatocyte CLint at 1 µM in data set [4] was 4.51 µL/min/1e6 cells; in data set [12], 15.3 µL/min/1e6 cells. Moreover, in data set [5], the Retention_time was 0.98 min. The peak level in data set [6] (Cmax) was 83.6 µg/mL. The Drug metabolism entry in data set [7] is “Metabolite_Notdetected”. For the same compound, the values for the Activity entry in data set [8] and in data set [14] were “Non-Toxic” and 10%, respectively. The compound further came in with an AUC(0-t) at 24 h in data set [9] of 6080 ng·h/mL. This compound returned an MRT in [10] of 0.569 h. Further, the recovery at 5 µM in data set [11] is 94.8%. The Papp B→A at 2 h, 10 µM in data set [13] was found to be 38.8 ×10⁻⁶ cm/s.
